# Test results reported in ChEMBL document CHEMBL4477209, “Indole-2-carboxamide-based MmpL3 Inhibitors Show Exceptional Antitubercular Activity in an Animal Model of Tuberculosis Infection” (J Med Chem, 2016).
# Calls of active or inactive are those of the source. The rule behind the calls is not given here.
# Key:
# [1] = test system: Mycobacterium tuberculosis; test: Antimycobacterial activity against Mycobacterium tuberculosis H37Rv infected in BALB/c mouse model assessed as protection against mouse mortality at 12.5 to 100 mg/kg administered daily via oral gavage for 5 days per week measured after 14 to 28 days post dosage; format: functional, organism-based
# [2] = target: T1, Nuclear receptor subfamily 1 group I member 3 (Homo sapiens, UniProt Q14994); test: Transactivation of CAR (unknown origin) assessed as upregulation of CYP2B6 at 0.1 to 1 microg/ml; format: ADME
# T1 sequence (Q14994 whole entry): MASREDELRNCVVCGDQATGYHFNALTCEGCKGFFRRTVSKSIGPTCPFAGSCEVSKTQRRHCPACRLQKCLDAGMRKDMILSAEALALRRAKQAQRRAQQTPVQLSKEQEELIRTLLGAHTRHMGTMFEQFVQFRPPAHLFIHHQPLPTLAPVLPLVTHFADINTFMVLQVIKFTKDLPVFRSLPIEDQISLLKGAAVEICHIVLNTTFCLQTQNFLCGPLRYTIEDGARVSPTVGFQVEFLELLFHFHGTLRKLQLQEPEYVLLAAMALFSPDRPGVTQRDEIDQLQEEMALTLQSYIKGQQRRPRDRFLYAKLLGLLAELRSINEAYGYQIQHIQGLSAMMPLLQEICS
# Method in brief: (§1)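 Nuclear receptor reporter-gene induction assay, with reporters coupled to PXR, CAR or AhR. Compound was tested at 0.1–1, 3 and 8 μg/mL. Positive controls were rifampin for PXR, CITCO for CAR and 3-methylcholanthrene for AhR.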
# [3] = Mutagenicity in Salmonella typhimurium TA1537; format: toxicity; settings: salmonella enterica subsp. enterica serovar typhimurium
# [4] = Selectivity index, ratio of IC50 for african green monkey Vero cells to MIC for clinical isolates of Mycobacterium tuberculosis; format: toxicity; settings: read-out: Selectivity Index
# [5] = Stability in human liver microsomes assessed as compound remaining at 3 uM after 1 hr; format: ADME, Microsome; settings: read-out: Stability
# Method in brief: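 Human liver microsomes incubated with 3 μM starting concentration for 1 h; percent of compound remaining.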
# [6] = target: Cytochrome P450 3A4 (Homo sapiens, UniProt P08684); test: Inhibition of CYP3A4 (unknown origin); format: ADME
# [7] = test system: Mycobacterium tuberculosis; test: Antimycobacterial activity against Mycobacterium tuberculosis H37Rv grown on serum isolated from 100 mg/kg, po treated BALB/c mouse for 30 to 120 mins assessed as reduction in bacterial growth followed by bacterial addition incubated for 7 days by alamar blue reagent based serum inhibition titration assay; format: functional, organism-based
# Method in brief: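 Six-week-old female BALB/c mice (20 g) given one oral dose as suspension in 0.5% CMC in water; isoniazid 10 mg/kg as positive control, vehicle as negative. Serum collected at 30, 60 and 120 min, pooled from three mice per time point, 2-fold serially diluted. 10^4 CFU H37Rv added per well, 7 days at 37 °C. alamarBlue added for 16−18 h, fluorescence read at Ex544/Em590 and plotted against serum titration.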
# [8] = target: T1, Nuclear receptor subfamily 1 group I member 3; test: Transactivation of CAR (unknown origin) assessed as upregulation of CYP2B6 at 3 to 8 microg/ml; format: ADME; method in brief: as §1
# [9] = Mean residence time (last) in BALB/c mouse plasma at 100 mg/kg administered via oral gavage by LC-MS analysis; format: ADME, organism-based
# Method in brief: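 Female BALB/c mice (20 g), single oral gavage dose of 100 mg/kg. Cardiac blood and lungs taken at 0, 0.25, 0.5, 1, 2, 4, 8 and 24 h (n = 3 per time point). Plasma separated by centrifugation; lungs bead-beaten in water and supernatant recovered. Drug quantified by LC-MS/MS against an indole-2-carboxamide internal standard. Parameters derived by noncompartmental analysis.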
# [10] = Mutagenicity in Salmonella typhimurium TA98 assessed as increase in ratio of revertant colonies at 5000 microg/plate in presence of S9 liver fraction relative to control; format: toxicity, subcellular; settings: salmonella enterica subsp. enterica serovar typhimurium
# Method in brief: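 Bacterial reverse mutation test in S. typhimurium TA98 with S9 liver fraction, at 500 and 5000 μg/plate. Revertant colony count expressed as a ratio to the DMSO solvent control; 2-aminoanthracene as positive control.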
# [11] = test system: Mycobacterium tuberculosis; test: Antimycobacterial activity against Mycobacterium tuberculosis H37Rv assessed as growth inhibition at 0.0313 times MIC after 7 to 14 days in presence of 0.5 times MIC of rifampin by alamar blue assay based by Bliss synergy model analysis; format: functional
# Method in brief: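 Checkerboard of 2-fold dilutions, 4.0 to 0.0313 × MIC of each drug combined with rifampin. M. tuberculosis H37Rv at 1 × 10^4 CFU per well in 200 μL. Single-drug, blank and full-growth controls included. alamarBlue read-out, percent inhibition calculated. Bliss independence applied to wells below 1 × MIC; Δfaxy > 0 taken as synergy, < 0 as antagonism.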
# [12] = Tmax in BALB/c mouse plasma at 100 mg/kg administered via oral gavage after 0.25 to 24 hrs by LC-MS analysis; format: ADME, organism-based
# Method in brief: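 Female BALB/c mice (20 g) got a single 100 mg/kg oral gavage dose. Three animals were sacrificed per time point at 0, 0.25, 0.5, 1, 2, 4, 8 and 24 h. Cardiac blood was spun at 12 000g, 4 °C for plasma. Lungs were bead-beaten in water and the supernatant taken. Both matrices were quantified by LC-MS/MS with an indole-2-carboxamide internal standard. Parameters came from noncompartmental analysis.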
# [13] = target: T2, Aryl hydrocarbon receptor (Homo sapiens, UniProt P35869); test: Transactivation of AhR (unknown origin) assessed as upregulation of CYP1A2 at 3 to 8 microg/ml; format: ADME; method in brief: as §1
# T2 sequence (P35869 whole entry): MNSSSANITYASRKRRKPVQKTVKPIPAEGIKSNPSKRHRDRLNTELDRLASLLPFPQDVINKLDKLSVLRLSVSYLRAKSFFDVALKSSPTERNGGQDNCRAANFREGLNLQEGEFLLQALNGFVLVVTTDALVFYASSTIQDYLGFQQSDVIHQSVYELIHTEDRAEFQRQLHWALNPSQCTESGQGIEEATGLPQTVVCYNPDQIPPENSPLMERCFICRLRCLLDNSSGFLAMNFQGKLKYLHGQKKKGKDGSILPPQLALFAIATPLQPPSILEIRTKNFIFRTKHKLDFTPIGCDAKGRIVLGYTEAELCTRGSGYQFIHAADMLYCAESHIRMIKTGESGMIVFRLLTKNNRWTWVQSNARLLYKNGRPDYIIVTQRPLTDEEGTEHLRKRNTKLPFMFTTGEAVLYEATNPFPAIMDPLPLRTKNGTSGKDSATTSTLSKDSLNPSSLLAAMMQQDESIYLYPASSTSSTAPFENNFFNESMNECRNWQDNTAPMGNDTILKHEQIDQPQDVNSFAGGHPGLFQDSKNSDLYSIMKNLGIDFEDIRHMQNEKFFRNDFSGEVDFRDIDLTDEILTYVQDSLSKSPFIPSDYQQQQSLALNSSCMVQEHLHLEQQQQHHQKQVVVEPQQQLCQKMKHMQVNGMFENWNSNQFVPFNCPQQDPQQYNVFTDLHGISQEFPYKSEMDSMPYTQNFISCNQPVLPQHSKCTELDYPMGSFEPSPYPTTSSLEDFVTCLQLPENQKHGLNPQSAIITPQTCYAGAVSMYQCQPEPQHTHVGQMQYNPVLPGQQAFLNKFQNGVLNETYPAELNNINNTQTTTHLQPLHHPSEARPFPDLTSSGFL
# [14] = Stability in human hepatocytes assessed as compound remaining at 1 uM after 2 hrs; format: ADME, cell-based, Hepatocyte; settings: read-out: Stability
# Method in brief: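 Hepatocytes from human, mouse, rat or dog incubated with 1 μM starting concentration for 2 h; percent of parent compound remaining.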
# Chain of Cytochrome P450 3A4 (P08684 whole entry): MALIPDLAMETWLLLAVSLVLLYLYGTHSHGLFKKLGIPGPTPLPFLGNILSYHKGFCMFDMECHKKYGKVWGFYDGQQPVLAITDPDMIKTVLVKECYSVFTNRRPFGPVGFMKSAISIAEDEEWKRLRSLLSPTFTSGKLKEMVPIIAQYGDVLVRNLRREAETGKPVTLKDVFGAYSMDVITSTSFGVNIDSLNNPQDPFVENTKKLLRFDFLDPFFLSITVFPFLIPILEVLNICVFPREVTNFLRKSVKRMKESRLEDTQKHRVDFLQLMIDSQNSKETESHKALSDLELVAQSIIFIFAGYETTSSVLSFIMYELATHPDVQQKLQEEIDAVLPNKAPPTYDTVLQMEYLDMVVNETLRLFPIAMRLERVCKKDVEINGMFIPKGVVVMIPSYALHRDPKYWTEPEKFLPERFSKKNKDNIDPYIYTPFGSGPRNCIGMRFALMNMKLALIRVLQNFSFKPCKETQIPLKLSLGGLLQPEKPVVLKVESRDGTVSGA
smiles,measurement,setting,value
C[C@@H]1[C@H]2C[C@@H](C[C@H]1NC(=O)c1cc3c(F)cc(F)cc3[nH]1)C2(C)C,Activity,[1],Active
same,Activity,[2],Not Active
same,Activity,[3],Non-Toxic
same,selectivity ratio,[4],≥ 16000
same,"remaining at 1 h, 3 µM",[5],69.5%
same,inhibition (INH),[6],-6.7%
same,Activity,[7],Active
same,Activity,[8],Active
same,MRT last,[9],7.28 h
same,fold change (FC),[10],2
same,growth inhibition (GI),[11],90.5%
same,Tmax,[12],4 h
same,Activity,[13],Active
same,"remaining at 2 h, 1 µM",[14],52%
